Laboratory results taken from ChEMBL document CHEMBL1127523, “Design and synthesis of side-chain conformationally restricted phenylalanines and their use for structure-activity studies on tachykinin NK-1 receptor” (J Med Chem, 1994).
Blank lines part the entries; values can stand above or below the compound they belong to. Starred links: 1 amine or outer side, 2 acyl side, 3 side chain; linkers in the order of their positions; H or OH if unused. Non-standard residues stand in square brackets, D forms with d. Residues, ends and D or L forms follow the SMILES beside them. Gly(9-fluorenyl) = N[C@H](C(=O)O)C1c2ccccc2-c2ccccc21; X1 = O=C([C@@H](N[*:1])C1CCc2ccccc21)[*:2]; Dip = N[C@H](C(=O)O)C(c1ccccc1)c1ccccc1

How the values were obtained:
Cavia porcellus [1] = species on record: Cavia porcellus; assay: (§1) pKB value of compound was determined in presence of antagonist RP-67580 at conc. of 10e-7 M; type: functional
Neuromedin-K receptor = target: T1, Neuromedin-K receptor (Rattus norvegicus, UniProt P16177); assay: Concentration required to inhibit the specific binding of [125I]BH-ELE to Neurokinin-3 (NK-3) receptor in rat brain synaptosomes; type: subcellular
T1 sequence (P16177 whole entry): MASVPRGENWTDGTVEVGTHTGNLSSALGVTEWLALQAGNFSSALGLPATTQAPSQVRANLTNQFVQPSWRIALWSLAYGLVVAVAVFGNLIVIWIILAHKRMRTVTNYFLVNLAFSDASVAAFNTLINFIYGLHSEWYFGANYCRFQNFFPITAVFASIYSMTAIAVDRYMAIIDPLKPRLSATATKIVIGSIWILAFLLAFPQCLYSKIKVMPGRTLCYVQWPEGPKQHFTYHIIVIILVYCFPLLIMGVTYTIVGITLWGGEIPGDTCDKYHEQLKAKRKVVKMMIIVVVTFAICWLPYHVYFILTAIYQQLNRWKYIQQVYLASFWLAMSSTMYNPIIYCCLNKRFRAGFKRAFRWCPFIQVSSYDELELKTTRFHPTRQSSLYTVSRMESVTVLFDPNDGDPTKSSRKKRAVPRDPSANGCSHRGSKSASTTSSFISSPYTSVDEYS
Method in brief: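 Rat brain synaptosomes in Krebs-Ringer phosphate buffer with BSA, bacitracin and glucose. Incubated 15 min at 20 °C with 40 pM [125I]BHELE and increasing peptide concentrations, gamma counted. Triplicates, two to eight independent experiments; nonspecific binding defined with eledoisin 10⁻⁶ M. IC50 estimated from Hill plots of titration curves.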

Substance-P receptor = Substance-P receptor (Rattus norvegicus, UniProt P14600); assay: Concentration required to inhibit the specific binding of [125I]BH-SP to Neurokinin-1 (NK-1) receptor in rat brain synaptosomes; type: subcellular
Substance-K receptor = target: T2, Substance-K receptor (Rattus norvegicus, UniProt P16610); assay: Concentration required to inhibit the specific binding of [3H]NKA to Neurokinin-2 (NK-2) receptor in rat duodenum membranes
T2 sequence (P16610 whole entry): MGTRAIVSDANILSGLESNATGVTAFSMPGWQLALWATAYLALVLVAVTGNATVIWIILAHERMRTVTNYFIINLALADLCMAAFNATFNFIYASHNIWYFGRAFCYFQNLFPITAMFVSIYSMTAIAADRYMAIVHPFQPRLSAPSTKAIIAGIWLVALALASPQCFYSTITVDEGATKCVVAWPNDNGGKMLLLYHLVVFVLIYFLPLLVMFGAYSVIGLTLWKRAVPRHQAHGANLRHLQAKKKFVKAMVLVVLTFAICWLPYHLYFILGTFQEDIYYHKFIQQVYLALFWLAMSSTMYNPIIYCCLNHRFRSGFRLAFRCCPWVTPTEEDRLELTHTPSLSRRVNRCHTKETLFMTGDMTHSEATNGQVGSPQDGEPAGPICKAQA

Cavia porcellus [2] = species on record: Cavia porcellus; assay: Effective concentration required for its inhibition of nonspecific binding to guinea pig ileal membranes; type: functional
Cavia porcellus [3] = species on record: Cavia porcellus; assay: Concentration required to inhibit nonspecific binding of [125I]BH-SP to guinea pig ileal membranes; type: functional
Cavia porcellus [4] = species on record: Cavia porcellus; assay: as §1; type: functional; remark: listed apart in the source
Method in brief: (§2)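 Guinea pig ileum strips (1 cm, terminal portion, males 300–400 g) in oxygenated Tyrode at 37 °C, 1 g tension. Agonist added cumulatively, doubling bath concentration at each steady response. Antagonist RP-67,580, one concentration (10⁻⁷ M), preincubated 5 min before first agonist addition. pKB = log(dose ratio − 1) − log([antagonist]); three independent determinations.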

Cavia porcellus [5] = species on record: Cavia porcellus; assay: pKb value of compound was determined in presence of antagonist RP-67580 at conc. of 10e-7 M; type: functional; method in brief: as §2

Chain of Substance-P receptor (P14600 whole entry): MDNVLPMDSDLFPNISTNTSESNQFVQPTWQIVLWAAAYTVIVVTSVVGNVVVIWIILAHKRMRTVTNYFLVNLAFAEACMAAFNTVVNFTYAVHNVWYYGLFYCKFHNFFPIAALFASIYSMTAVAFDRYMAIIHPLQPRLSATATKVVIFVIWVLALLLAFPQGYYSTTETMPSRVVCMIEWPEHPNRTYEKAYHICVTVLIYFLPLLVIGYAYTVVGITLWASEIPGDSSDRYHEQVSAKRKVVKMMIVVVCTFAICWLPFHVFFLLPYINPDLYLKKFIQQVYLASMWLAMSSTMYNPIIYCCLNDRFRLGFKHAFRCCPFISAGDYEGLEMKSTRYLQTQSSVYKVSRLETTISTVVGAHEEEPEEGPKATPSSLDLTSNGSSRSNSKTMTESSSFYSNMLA

SMILES: CSCC[C@H](NC(=O)[C@H](CC(C)C)NC(=O)CNC(=O)[C@H](Cc1ccccc1)NC(=O)[C@@H](NC(=O)[C@H](CCC(N)=O)NC(=O)[C@H](CCC(N)=O)NC(=O)[C@@H]1CCCN1C(=O)[C@H](CCCCN)NC(=O)[C@@H]1CCCN1C(=O)[C@@H](N)CCCN=C(N)N)[C@@H]1CCc2ccccc21)C(N)=O
pKb (Cavia porcellus [1]): 7.06

SMILES: CSCC[C@H](NC(=O)[C@H](CC(C)C)NC(=O)[C@@H]1CCCN1C(=O)[C@H](Cc1ccccc1)NC(=O)[C@H](Cc1ccccc1)NC(=O)[C@H](CCC(N)=O)NC(=O)[C@H](CCC(N)=O)NC(=O)[C@@H]1CCCN1C(=O)[C@H](CCCCN)NC(=O)[C@@H]1CCCN1C(=O)[C@@H](N)CCCN=C(N)N)C(N)=O
pKb (Cavia porcellus [1]): 6.97

SMILES: CSCC[C@H](NC(=O)[C@H](CC(C)C)NC(=O)CNC(=O)[C@H](Cc1ccccc1)NC(=O)[C@@H](NC(=O)[C@H](CCC(N)=O)NC(=O)[C@H](CCC(N)=O)NC(=O)[C@@H]1CCCN1C(=O)[C@H](CCCCN)NC(=O)[C@@H]1CCCN1C(=O)[C@@H](N)CCCN=C(N)N)C1CCc2cc3ccccc3cc21)C(N)=O (some centres undefined)
pKb (Cavia porcellus [1]): 7.3

IC50 (Neuromedin-K receptor): 3100 nM | IC50 (Substance-P receptor): 1400 nM | IC50 (Substance-K receptor): 690 nM | EC50 (Cavia porcellus [2]): 9.5 nM | IC50 (Cavia porcellus [3]): 110 nM
SMILES: CSCC[C@H](NC(=O)[C@H](CC(C)C)NC(=O)CNC(=O)[C@H](Cc1ccccc1)NC(=O)[C@@H](NC(=O)[C@H](CCC(N)=O)NC(=O)[C@H](CCC(N)=O)NC(=O)[C@@H]1CCCN1C(=O)[C@H](CCCCN)NC(=O)[C@@H]1CCCN1C(=O)[C@@H](N)CCCN=C(N)N)C1c2ccccc2-c2ccccc21)C(N)=O [listing 1 of 2 here]

SMILES: CSCC[C@H](NC(=O)[C@H](CC(C)C)NC(=O)CNC(=O)[C@H](Cc1ccccc1)NC(=O)[C@@H](NC(=O)[C@H](CCC(N)=O)NC(=O)[C@H](CCC(N)=O)NC(=O)[C@@H]1CCCN1C(=O)[C@H](CCCCN)NC(=O)[C@@H]1CCCN1C(=O)[C@@H](N)CCCN=C(N)N)C1c2ccccc2-c2ccccc21)C(N)=O [listing 2 of 2 here]
pKb (Cavia porcellus [1]): 7.1

SMILES: CSCC[C@H](NC(=O)[C@H](CC(C)C)NC(=O)CNC(=O)[C@H](Cc1ccccc1)NC(=O)/C(=C\c1ccccc1)NC(=O)[C@H](CCC(N)=O)NC(=O)[C@H](CCC(N)=O)NC(=O)[C@@H]1CCCN1C(=O)[C@H](CCCCN)NC(=O)[C@@H]1CCCN1C(=O)[C@@H](N)CCCN=C(N)N)C(N)=O
pKb (Cavia porcellus [1]): 7.15

SMILES: CSCC[C@H](NC(=O)[C@H](CC(C)C)NC(=O)CNC(=O)[C@@H](NC(=O)[C@H](Cc1ccccc1)NC(=O)[C@H](CCC(N)=O)NC(=O)[C@H](CCC(N)=O)NC(=O)[C@@H]1CCCN1C(=O)[C@H](CCCCN)NC(=O)[C@@H]1CCCN1C(=O)[C@@H](N)CCCN=C(N)N)C(c1ccccc1)c1ccccc1)C(N)=O
pKb (Cavia porcellus [1]): 6.9

SMILES: CSCC[C@H](NC(=O)[C@H](CC(C)C)NC(=O)CNC(=O)[C@H](Cc1ccccc1)NC(=O)[C@H](CCc1ccccc1)NC(=O)[C@H](CCC(N)=O)NC(=O)[C@H](CCC(N)=O)NC(=O)[C@@H]1CCCN1C(=O)[C@H](CCCCN)NC(=O)[C@@H]1CCCN1C(=O)[C@@H](N)CCCN=C(N)N)C(N)=O
pKb (Cavia porcellus [1]): 7.25

IC50 (Neuromedin-K receptor): > 10000 nM | IC50 (Substance-P receptor): 2500 nM | IC50 (Substance-K receptor): 6000 nM | EC50 (Cavia porcellus [2]): 20 nM | IC50 (Cavia porcellus [3]): 260 nM
SMILES: CSCC[C@H](NC(=O)[C@H](CC(C)C)NC(=O)[C@@H]1CCCN1C(=O)[C@@H](NC(=O)[C@H](Cc1ccccc1)NC(=O)[C@H](CCC(N)=O)NC(=O)[C@H](CCC(N)=O)NC(=O)[C@@H]1CCCN1C(=O)[C@H](CCCCN)NC(=O)[C@@H]1CCCN1C(=O)[C@@H](N)CCCN=C(N)N)C(c1ccccc1)c1ccccc1)C(N)=O (H-RPKPQQF[Dip]PLM-NH2) [listing 1 of 2 here]

SMILES: CSCC[C@H](NC(=O)[C@H](CC(C)C)NC(=O)[C@@H]1CCCN1C(=O)[C@@H](NC(=O)[C@H](Cc1ccccc1)NC(=O)[C@H](CCC(N)=O)NC(=O)[C@H](CCC(N)=O)NC(=O)[C@@H]1CCCN1C(=O)[C@H](CCCCN)NC(=O)[C@@H]1CCCN1C(=O)[C@@H](N)CCCN=C(N)N)C(c1ccccc1)c1ccccc1)C(N)=O (H-RPKPQQF[Dip]PLM-NH2) [listing 2 of 2 here]
pKB (Cavia porcellus [4]): 7.25

IC50 (Neuromedin-K receptor): 450 nM | IC50 (Substance-P receptor): 29 nM | IC50 (Substance-K receptor): 110 nM | EC50 (Cavia porcellus [2]): 3.4 nM | IC50 (Cavia porcellus [3]): 7.9 nM
SMILES: CSCC[C@H](NC(=O)[C@H](CC(C)C)NC(=O)CNC(=O)[C@@H](NC(=O)[C@@H](NC(=O)[C@H](CCC(N)=O)NC(=O)[C@H](CCC(N)=O)NC(=O)[C@@H]1CCCN1C(=O)[C@H](CCCCN)NC(=O)[C@@H]1CCCN1C(=O)[C@@H](N)CCCN=C(N)N)C1CCc2ccccc21)C1c2ccccc2-c2ccccc21)C(N)=O (some centres undefined) (H-RPKPQQ[X1][Gly(9-fluorenyl)]GLM-NH2) [listing 1 of 2 here]

SMILES: CSCC[C@H](NC(=O)[C@H](CC(C)C)NC(=O)CNC(=O)[C@@H](NC(=O)[C@@H](NC(=O)[C@H](CCC(N)=O)NC(=O)[C@H](CCC(N)=O)NC(=O)[C@@H]1CCCN1C(=O)[C@H](CCCCN)NC(=O)[C@@H]1CCCN1C(=O)[C@@H](N)CCCN=C(N)N)C1CCc2ccccc21)C1c2ccccc2-c2ccccc21)C(N)=O (some centres undefined) (H-RPKPQQ[X1][Gly(9-fluorenyl)]GLM-NH2) [listing 2 of 2 here]
pKb (Cavia porcellus [5]): 7.1
